Measured values from ChEMBL document CHEMBL1123103, “Pyrimidinones. 1. 2-Amino-5-halo-6-aryl-4(3H)-pyrimidinones. Interferon-inducing antiviral agents” (1985).
Calls of active or inactive are those of the source. The calls are words filed in the database; no cut-off is given here.

Tests used:
Semliki Forest virus [1] = test: Antiviral activity against Forest virus (SFV); assay type: functional
How it was run: (§1)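 ICR or CD-1 mice of both sexes got one drug dose by the route in the line (ip, po or sc). The drug was a suspension in 0.9% NaCl or in a CMC/polysorbate 80/benzyl alcohol/NaCl vehicle. […] Deaths were recorded daily for 6 days, 24 mice/group. ED50 is the minimal dose protecting 50% of mice, by probit analysis.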

Mus musculus [2] = test: Evaluation for serum interferon response from a single 800 mg/kg intraperitoneal administration in vesicular stomatitis virus on […] cells; Range 10-50 units/mL; assay type: functional
How it was run: (§2)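 Mice got a single ip 800 mg/kg dose. Blood was drawn 3, 6, 8 and 12 h later from five mice per group and pooled. Interferon titer was measured by plaque reduction with vesicular stomatitis virus on L929 cells. Titer is the reciprocal serum dilution cutting plaques by 50% versus untreated cultures. Peak response within 24 h was banded: ≥2000, ~500-1000, ~50-500, ~10-50 U/mL.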

Semliki Forest virus [3] = test: Effective dose administered perorally againist Forest virus infected mice; assay type: functional; settings: po; how it was run: as §1
Human alphaherpesvirus 1 = test: Intraperitoneal administration against herpes simplex virus type-1 (HSV-1) infected mice; assay type: functional
How it was run: (§3)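 ICR or CD-1 mice got drug ip in saline as the total daily dose (mg/kg/day). It was split into doses at -40, -28, -20, -3 and +3 h relative to ip inoculation with 5.6×10^4 pfu HSV-1. Mice were followed for 22 days, 15/group. Protection index = (control mortality − treated mortality)/control mortality; >0.25 counted active. Only the lowest protective dose is recorded.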

Semliki Forest virus [4] = test: Effective dose administered subcutaneously againist Forest virus infected mice; assay type: functional; settings: sc; how it was run: as §1
Mus musculus [5] = test: The compound was evaluated for the serum interferon response from a single 800 mg/kg intraperitoneal administration in vesicular stomatitis virus on […] cells; range 500-1000 units/mL; assay type: functional; how it was run: as §2
Semliki Forest virus [6] = test: Effective dose administered perorally against Forest virus infected mice; assay type: functional, organism-based
How it was run: (§4)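 Drug was suspended in 0.9% NaCl or in a carboxymethylcellulose/polysorbate 80/benzyl alcohol/NaCl vehicle. Deaths were recorded daily for 6 days, with 24 mice per group. The ED50 is the minimal dose protecting 50% of mice, calculated by probit analysis.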

Semliki Forest virus [7] = test: Effective dose administered subcutaneously against Forest virus infected mice; assay type: functional, organism-based; how it was run: as §4
Semliki Forest virus [8] = test: Effective dose administered intraperitoneally againist Forest virus infected mice; assay type: functional, organism-based; how it was run: as §4
Mus musculus [9] = test: The compound was evaluated for the serum interferon response from a single 800 mg/kg intraperitoneal administration in vesicular stomatitis virus on […] cells; Range 500-1000 units/mL; assay type: functional; how it was run: as §2
Mus musculus [10] = test: Protection index after intraperitoneal administration (25 mg/kg/day) against herpes simplex virus type-1 (HSV-1) infected mice [protection index=(control mortality-treated mortality)/control mortality]; assay type: functional; how it was run: as §3
[11] = system: Vesicular stomatitis virus; test: Evaluation for serum interferon response from a single 800 mg/kg intraperitoneal administration in vesicular stomatitis virus on […] cells.; assay type: functional; how it was run: as §2
Mus musculus [12] = test: Protection index after intraperitoneal administration (50 mg/kg/day) against herpes simplex virus type-1 (HSV-1) infected mice [protection index=(control mortality-treated mortality)/control mortality]; assay type: functional; how it was run: as §3
Mus musculus [13] = test: The compound was evaluated for the serum interferon response from a single 800 mg/kg intraperitoneal administration in vesicular stomatitis virus on […] cells; range 50-500; assay type: functional; how it was run: as §2
Mus musculus [14] = test: The compound was evaluated for the serum interferon response from a single 800 mg/kg intraperitoneal administration in vesicular stomatitis virus on […] cells; Range 50-500 units/mL; assay type: functional; how it was run: as §2

Structure (SMILES)	ED50 (Semliki Forest virus [1]) [mg/kg]	ED50 (Semliki Forest virus [3]) [mg/kg]	Protection index (Human alphaherpesvirus 1)	ED50 (Semliki Forest virus [4]) [mg/kg]	ED50 (Semliki Forest virus [6])	ED50 (Semliki Forest virus [7])	also measured
Nc1nc(O)c(I)c(-c2cccc3ccccc23)n1	70	> 400	0.18	> 400	–	–	IFN (Mus musculus [2]): 10 units/mL
Nc1nc(O)c(I)c(-c2cnccn2)n1	275	> 400	–	> 400	–	–	IFN (Mus musculus [5]): 500 units/mL
CC(C)(C)c1ccc(-c2nc(N)nc(O)c2I)cc1	–	–	–	–	inactive	inactive	ED50 (Semliki Forest virus [8]): inactive
Nc1nc(O)c(Cl)c(-c2ccc(O)cc2)n1	> 400	–	–	–	inactive	inactive	–
Nc1nc(O)c(Br)c(-c2ccc(O)cc2)n1	> 400	–	–	–	inactive	inactive	–
Nc1nc(O)c(I)c(-c2ccc3ccccc3n2)n1	–	–	–	–	inactive	inactive	ED50 (Semliki Forest virus [8]): inactive
Nc1nc(O)c(I)c(-c2ccoc2)n1	> 400	–	–	–	inactive	inactive	–
Nc1nc(O)c(Cl)c(-c2cnccn2)n1	110	395	0.07	> 400	–	–	IFN (Mus musculus [5]): 500 units/mL
Nc1nc(O)c(Br)c(-c2cccc3ccccc23)n1	40	> 400	0	> 400	–	–	IFN (Mus musculus [2]): 10 units/mL
Nc1nc(O)c(Br)c(-c2ccc(-c3ccccc3)cc2)n1	–	–	–	–	inactive	inactive	ED50 (Semliki Forest virus [8]): inactive
CCCOc1cccc(-c2nc(N)nc(O)c2Br)c1	100	> 400	0.4	> 400	–	–	IFN (Mus musculus [2]): 10 units/mL
Nc1nc(O)c(I)c(-c2cccc(Cl)c2)n1	35	> 400	0.65	250	–	–	IFN (Mus musculus [9]): 500 units/mL
Nc1nc(O)c(Cl)c(-c2cccc(F)c2F)n1	70	200	0.93	–	–	–	IFN (Mus musculus [9]): 500 units/mL
Nc1nc(O)c(Br)c(-c2cccc(F)c2)n1	70	175	–	155	–	–	Protection index (Mus musculus [10]): 0.64; IFN [11]: >=2000 ml
Nc1nc(O)c(Br)c(-c2ccc3ccccc3n2)n1	–	–	0.14	–	inactive	inactive	ED50 (Semliki Forest virus [8]): inactive
COc1cccc(-c2nc(N)nc(O)c2Cl)c1	15	> 400	–	205	–	–	Protection index (Mus musculus [12]): 0.92; IFN [11]: 50 units/mL
COc1ccc(-c2nc(N)nc(O)c2Br)cc1	> 400	–	–	–	inactive	inactive	–
Nc1nc(O)c(I)c(-c2ccc(Cl)cc2)n1	110	> 400	0.27	> 400	–	–	IFN (Mus musculus [2]): 10 units/mL
Nc1nc(O)c(I)c(-c2cccc(F)c2)n1	10	> 400	–	80	–	–	IFN (Mus musculus [9]): 500 units/mL; Protection index (Mus musculus [10]): 0.25
Nc1nc(O)c(Cl)c(-c2cc(F)ccc2F)n1	165	> 400	–	–	–	–	IFN (Mus musculus [9]): 500 units/mL
Cc1ccc(-c2nc(N)nc(O)c2I)cc1	115	> 400	–	> 400	–	–	IFN (Mus musculus [2]): 10 units/mL
Nc1nc(O)c(I)c(-c2cccc(Br)c2)n1	65	> 400	–	90	–	–	IFN (Mus musculus [13]): 500 mL
Nc1nc(O)c(I)c(-c2ccco2)n1	135	> 400	0.28	> 400	–	–	IFN (Mus musculus [2]): 10 units/mL
CC(C)(C)c1ccc(-c2nc(N)nc(O)c2Br)cc1	–	–	–	–	inactive	inactive	ED50 (Semliki Forest virus [8]): inactive

Structure (SMILES)	ED50 (Semliki Forest virus [1]) [mg/kg]	ED50 (Semliki Forest virus [3]) [mg/kg]	Protection index (Human alphaherpesvirus 1)	ED50 (Semliki Forest virus [4]) [mg/kg]	ED50 (Semliki Forest virus [6])	ED50 (Semliki Forest virus [7])	also measured
Cc1ccccc1-c1nc(N)nc(O)c1Cl	130	> 400	0.13	350	–	–	IFN (Mus musculus [5]): 500 units/mL
Nc1nc(O)c(Br)c(-c2ccc(F)cc2)n1	160	> 400	0.46	> 400	–	–	IFN (Mus musculus [9]): 500 units/mL
Nc1nc(O)c(Br)c(-c2ccc(Cl)cc2)n1	100	> 400	–	> 400	–	–	IFN (Mus musculus [2]): 10 units/mL
Nc1nc(O)c(Cl)c(-c2cccc(F)c2)n1	30	> 400	–	100	–	–	Protection index (Mus musculus [10]): 0.61; IFN [11]: >=2000 ml
COc1cccc(-c2nc(N)nc(O)c2Br)c1	10	> 400	–	55	–	–	Protection index (Mus musculus [12]): 0.62; IFN [11]: 50 units/mL
COc1ccc(-c2nc(N)nc(O)c2I)cc1	> 400	–	–	–	inactive	inactive	–
Nc1nc(O)c(Br)c(-c2cccc(Br)c2)n1	110	> 400	0.47	> 400	–	–	IFN (Mus musculus [13]): 500 mL
Nc1nc(O)c(Cl)c(-c2ccccc2F)n1	105	105	–	115	–	–	Protection index (Mus musculus [12]): 0.69; IFN [11]: >=2000 ml
Nc1nc(O)c(Br)c(-c2ccc3ccccc3c2)n1	> 400	–	–	–	inactive	inactive	–
Nc1nc(O)c(Br)c(-c2c(F)cc(F)cc2F)n1	–	–	0	–	–	–	ED50 (Semliki Forest virus [8]): inactive
CCCOc1cccc(-c2nc(N)nc(O)c2Cl)c1	40	> 400	0.13	–	–	–	IFN (Mus musculus [2]): 10 units/mL
Cc1ccc(-c2nc(N)nc(O)c2Br)cc1	200	–	–	–	–	–	IFN (Mus musculus [2]): 10 units/mL
Nc1nc(O)c(I)c(-c2ccccc2F)n1	105	> 400	–	> 400	–	–	IFN (Mus musculus [5]): 500 units/mL; Protection index (Mus musculus [12]): 0.67
Nc1nc(O)c(Br)c(-c2ccncc2)n1	> 400	–	0	–	inactive	inactive	–
Nc1nc(O)c(Cl)c(-c2ccc3ccccc3n2)n1	–	–	0.07	–	inactive	inactive	ED50 (Semliki Forest virus [8]): inactive
Nc1nc(O)c(Br)c(-c2ccccc2F)n1	25	> 400	–	200	–	–	Protection index (Mus musculus [12]): 0.69; IFN [11]: 50 units/mL
Nc1nc(O)c(Br)c(-c2cccc(C(F)(F)F)c2)n1	200	> 400	0.53	> 400	–	–	IFN (Mus musculus [14]): 50 mL
CCCOc1cccc(-c2nc(N)nc(O)c2I)c1	100	–	0	–	–	–	IFN (Mus musculus [2]): 10 units/mL
COc1cccc(-c2nc(N)nc(O)c2I)c1	40	> 400	–	> 400	–	–	IFN (Mus musculus [2]): 10 units/mL; Protection index (Mus musculus [12]): 0.54
Nc1nc(O)c(Br)c(-c2cc(Cl)cc(Cl)c2)n1	245	> 400	–	> 400	–	–	IFN (Mus musculus [2]): 10 units/mL
CC(C)(C)c1ccc(-c2nc(N)nc(O)c2Cl)cc1	–	–	–	–	inactive	inactive	ED50 (Semliki Forest virus [8]): inactive
Nc1nc(O)c(I)c(-c2ccc(-c3ccccc3)cc2)n1	–	–	–	–	inactive	inactive	ED50 (Semliki Forest virus [8]): inactive
CN(C)c1ccc(-c2nc(N)nc(O)c2Br)cc1	–	–	0.13	–	inactive	inactive	ED50 (Semliki Forest virus [8]): inactive
